Laboratory results as given in ChEMBL document CHEMBL4673248, “Discovery and Characterization of BAY 1214784, an Orally Available Spiroindoline Derivative Acting as a Potent and Selective Antagonist of the Human Gonadotropin-Releasing Hormone Receptor as Proven in a First-In-Human Study in Postmenopausal Women” (J Med Chem, 2020).
In brackets after ≈: the same amount, converted by molar mass.

Tests used:
Cytochrome P450 2C9 = Cytochrome P450 2C9 (Homo sapiens, UniProt P11712); assay: Inhibition of CYP2C9 in human liver microsomes using diclofenac as substrate by LC-MS/MS analysis; format: ADME
Sequence of Cytochrome P450 2C9 (P11712 whole entry): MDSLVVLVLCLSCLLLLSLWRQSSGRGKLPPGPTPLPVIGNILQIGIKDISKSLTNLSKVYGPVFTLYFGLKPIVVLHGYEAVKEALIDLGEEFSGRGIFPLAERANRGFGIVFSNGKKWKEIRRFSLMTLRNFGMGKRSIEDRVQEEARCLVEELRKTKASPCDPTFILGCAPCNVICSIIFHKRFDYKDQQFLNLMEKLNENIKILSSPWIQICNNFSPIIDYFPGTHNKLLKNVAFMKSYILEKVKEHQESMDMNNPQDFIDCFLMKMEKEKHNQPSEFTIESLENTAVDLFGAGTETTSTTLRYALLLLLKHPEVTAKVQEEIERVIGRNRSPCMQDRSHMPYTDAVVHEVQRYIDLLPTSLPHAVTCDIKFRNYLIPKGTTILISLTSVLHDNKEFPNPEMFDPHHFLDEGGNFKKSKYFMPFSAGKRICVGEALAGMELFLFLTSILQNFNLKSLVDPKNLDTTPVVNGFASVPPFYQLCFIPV

[1] = Efflux ratio of apparent permeability across basolateral to apical side over apical to basolateral side in human Caco2 cells at 2 uM measured after 2 hrs by LC-MS/MS analysis; format: ADME, cell-based; conditions: Caco-2
How it was run: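 Caco-2 monolayers grown 15 d, integrity checked by TEER. Compound 2 µM added apical or basolateral in FCS-free HEPES carbonate buffer pH 7.2, incubated 2 h at 37 °C. Both compartments sampled before and after, analysed by LC-MS/MS after MeOH precipitation. Papp computed from receiver peak area, surface area and time. Efflux ratio taken as Papp B–A/Papp A–B.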

[2] = Maximum oral bioavailability in human liver microsomes based well stirred liver model at 1 uM measured after 2 to 60 mins in presence of NADP generating system by LC-MS/MS analysis; format: ADME, Microsome; conditions: time 2-60 min, read-out: Fmax
How it was run: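 Human liver microsomes at 0.5 mg/mL in 100 mM phosphate pH 7.4, 37 °C, G6P/NADP/G6PDH cofactor mix. Compound 1 µM, sampled at 2, 8, 16, 30, 45 and 60 min into cold MeOH, LC-MS/MS. Half-life to intrinsic clearance. Fmax from well-stirred model with liver blood flow 1.32 L/h/kg.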

Cynomolgus monkey = assay: Suppression of orchiectomy-induced increase in plasma luteinizing hormone level in cynomolgus monkey at 20 mg/kg, po measured up to 24 hrs by RIA; format: functional, Macaca fascicularis; conditions: time hrs <=24
How it was run: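 Orchiectomized cynomolgus monkeys given a single oral dose of 20 mg/kg. Plasma LH suppression expressed relative to baseline levels.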

[3] = Maximum oral bioavailability in dog liver microsomes based well stirred liver model; format: ADME, Canis lupus familiaris, Microsome; conditions: read-out: Fmax
[4] = Antagonist activity at cynomolgus monkey GnRH receptor expressed in CHO-K1 cells assessed as inhibition of buserelin-induced response preincubated for 20 mins followed by buserelin addition and measured after 60 mins by TR-FRET assay; format: cell-based; conditions: Macaca fascicularis
How it was run: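 Frozen CHO-K1 cells expressing cynomolgus receptor: thawed, 1 h recovery at 37 °C with IP1-d2 tracer. 5000 cells/well in Ham's F12, 20 min preincubation with compound at rt. Buserelin added at 1× EC80 in HEPES stimulation buffer pH 7.4 with LiCl, 60 min at 37 °C. Lysis with Tb-anti-IP1 antibody (1:20), HTRF IP1 read after 60 min. Duplicates, up to 11 concentrations.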

[5] = Maximum oral bioavailability in cynomolgus monkey hepatocytes; format: ADME, Macaca fascicularis, Hepatocyte; conditions: read-out: Fmax
[6] = target: T1, Gonadotropin-releasing hormone receptor (Homo sapiens, UniProt P30968); assay: Inhibition of Tag-lite green-labeled agonist binding to terbium fluorophore-labeled human N-terminal SNAP-tag GnRh receptor expressed in HEK293 cells assessed as dissociation constant by TR-FRET assay; format: cell-based
T1 sequence (P30968 whole entry): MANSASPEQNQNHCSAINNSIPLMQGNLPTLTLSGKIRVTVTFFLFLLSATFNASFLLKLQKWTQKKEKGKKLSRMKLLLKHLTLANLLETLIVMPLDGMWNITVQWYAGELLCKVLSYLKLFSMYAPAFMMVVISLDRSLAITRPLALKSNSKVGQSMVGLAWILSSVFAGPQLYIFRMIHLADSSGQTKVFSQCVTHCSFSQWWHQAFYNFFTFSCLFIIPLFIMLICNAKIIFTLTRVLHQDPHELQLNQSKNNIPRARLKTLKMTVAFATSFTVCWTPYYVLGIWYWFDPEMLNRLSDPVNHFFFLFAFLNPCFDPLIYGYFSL

Cannabinoid receptor 1 = Cannabinoid receptor 1 (Homo sapiens, UniProt P21554); assay: Inhibition of CB1 receptor (unknown origin)
Sequence of Cannabinoid receptor 1 (P21554 whole entry): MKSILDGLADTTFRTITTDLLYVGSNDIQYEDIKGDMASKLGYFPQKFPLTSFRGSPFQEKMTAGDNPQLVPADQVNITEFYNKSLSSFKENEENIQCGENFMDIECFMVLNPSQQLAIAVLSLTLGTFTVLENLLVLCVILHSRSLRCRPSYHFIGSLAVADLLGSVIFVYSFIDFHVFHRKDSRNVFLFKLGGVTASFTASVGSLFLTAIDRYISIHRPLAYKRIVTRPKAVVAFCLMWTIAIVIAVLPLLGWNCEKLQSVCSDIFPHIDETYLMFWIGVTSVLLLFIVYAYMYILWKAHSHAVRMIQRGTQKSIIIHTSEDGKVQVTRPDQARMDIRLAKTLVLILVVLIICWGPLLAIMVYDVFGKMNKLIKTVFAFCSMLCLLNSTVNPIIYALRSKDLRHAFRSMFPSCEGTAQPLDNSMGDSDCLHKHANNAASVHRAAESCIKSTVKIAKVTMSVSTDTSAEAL

[7] = Toxicity in postmenopausal woman at 5 to 450 mg, po administered as single dose using SMEDDS formulation; conditions: human, in vivo
[8] = Clearance in Wistar rat at 0.5 mg/kg, iv by LC-MS/MS analysis; format: ADME, organism-based; conditions: Wistar, in vivo
Cytochrome P450 2C8 = target: T2, Cytochrome P450 2C8 (Homo sapiens, UniProt P10632); assay: Inhibition of CYP2C8 in human liver microsomes using amodiaquine as substrate by LC-MS/MS analysis; format: ADME
T2 sequence (P10632 whole entry): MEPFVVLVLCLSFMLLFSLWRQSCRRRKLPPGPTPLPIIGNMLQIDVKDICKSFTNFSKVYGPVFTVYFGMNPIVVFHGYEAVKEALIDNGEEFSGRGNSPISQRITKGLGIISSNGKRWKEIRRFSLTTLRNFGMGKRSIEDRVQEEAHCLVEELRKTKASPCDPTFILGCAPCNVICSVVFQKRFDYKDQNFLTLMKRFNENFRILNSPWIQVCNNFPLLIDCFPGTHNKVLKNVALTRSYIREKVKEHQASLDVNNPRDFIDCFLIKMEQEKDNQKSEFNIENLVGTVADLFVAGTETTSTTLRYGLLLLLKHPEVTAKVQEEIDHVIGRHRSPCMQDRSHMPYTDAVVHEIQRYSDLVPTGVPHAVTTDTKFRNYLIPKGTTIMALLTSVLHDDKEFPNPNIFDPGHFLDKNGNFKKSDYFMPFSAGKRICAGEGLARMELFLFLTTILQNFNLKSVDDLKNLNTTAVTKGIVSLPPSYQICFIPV

Cytochrome P450 3A4 = Cytochrome P450 3A4 (Homo sapiens, UniProt P08684); assay: Irreversible inhibition of CYP3A4 in human liver microsomes using midazolam as substrate; format: ADME
Sequence of Cytochrome P450 3A4 (P08684 whole entry): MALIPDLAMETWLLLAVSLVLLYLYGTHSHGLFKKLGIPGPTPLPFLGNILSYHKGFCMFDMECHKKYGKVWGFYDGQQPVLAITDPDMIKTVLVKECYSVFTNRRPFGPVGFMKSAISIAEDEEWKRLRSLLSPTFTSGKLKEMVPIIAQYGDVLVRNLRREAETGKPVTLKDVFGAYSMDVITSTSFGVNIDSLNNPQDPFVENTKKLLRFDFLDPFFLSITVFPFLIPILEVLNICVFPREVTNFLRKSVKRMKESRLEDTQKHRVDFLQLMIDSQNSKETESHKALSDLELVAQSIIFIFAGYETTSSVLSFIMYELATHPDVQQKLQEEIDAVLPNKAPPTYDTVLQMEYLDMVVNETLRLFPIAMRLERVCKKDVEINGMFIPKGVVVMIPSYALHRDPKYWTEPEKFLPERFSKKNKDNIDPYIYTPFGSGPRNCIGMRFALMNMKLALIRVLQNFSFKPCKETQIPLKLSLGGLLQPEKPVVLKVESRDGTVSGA

[9] = Half life in Wistar rat at 0.5 mg/kg, iv by LC-MS/MS analysis; format: ADME, organism-based; conditions: in vivo
[10] = Aqueous solubility of compound at pH 6.5 incubated for 24 hrs under shaking condition by HPLC-MS/MS analysis; format: physicochemical; conditions: aqueous solution
How it was run: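 Compound from 1 mM DMSO solution, pH 6.5 buffer added, shaken 24 h at rt. Filtered, dissolved compound quantified by HPLC-MS/MS.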

[11] = target: Mitogen-activated protein kinase 3 (Homo sapiens, UniProt P27361); assay: Inhibition of MAPK3 (unknown origin)
Sequence of Mitogen-activated protein kinase 3 (P27361 whole entry): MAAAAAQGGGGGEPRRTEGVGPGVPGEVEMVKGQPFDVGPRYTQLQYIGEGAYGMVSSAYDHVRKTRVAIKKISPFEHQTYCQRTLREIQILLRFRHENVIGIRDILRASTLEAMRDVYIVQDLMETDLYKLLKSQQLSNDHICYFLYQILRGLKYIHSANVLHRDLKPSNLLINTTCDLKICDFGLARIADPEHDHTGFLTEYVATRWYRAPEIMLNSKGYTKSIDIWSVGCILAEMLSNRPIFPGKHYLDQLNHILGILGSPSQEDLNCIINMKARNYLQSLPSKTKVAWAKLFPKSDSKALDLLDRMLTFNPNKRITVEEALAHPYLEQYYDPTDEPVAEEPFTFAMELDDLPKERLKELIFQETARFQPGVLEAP

[12] = Maximum oral bioavailability in human hepatocytes; format: ADME, Hepatocyte; conditions: read-out: Fmax
[13] = target: Voltage-gated inwardly rectifying potassium channel KCNH2 (Homo sapiens, UniProt Q12809); assay: Inhibition of human ERG expressed in HEK293 cells assessed as reduction in channel inward tail current by whole cell voltage clamp assay; format: cell-based
Sequence of Voltage-gated inwardly rectifying potassium channel KCNH2 (Q12809 whole entry): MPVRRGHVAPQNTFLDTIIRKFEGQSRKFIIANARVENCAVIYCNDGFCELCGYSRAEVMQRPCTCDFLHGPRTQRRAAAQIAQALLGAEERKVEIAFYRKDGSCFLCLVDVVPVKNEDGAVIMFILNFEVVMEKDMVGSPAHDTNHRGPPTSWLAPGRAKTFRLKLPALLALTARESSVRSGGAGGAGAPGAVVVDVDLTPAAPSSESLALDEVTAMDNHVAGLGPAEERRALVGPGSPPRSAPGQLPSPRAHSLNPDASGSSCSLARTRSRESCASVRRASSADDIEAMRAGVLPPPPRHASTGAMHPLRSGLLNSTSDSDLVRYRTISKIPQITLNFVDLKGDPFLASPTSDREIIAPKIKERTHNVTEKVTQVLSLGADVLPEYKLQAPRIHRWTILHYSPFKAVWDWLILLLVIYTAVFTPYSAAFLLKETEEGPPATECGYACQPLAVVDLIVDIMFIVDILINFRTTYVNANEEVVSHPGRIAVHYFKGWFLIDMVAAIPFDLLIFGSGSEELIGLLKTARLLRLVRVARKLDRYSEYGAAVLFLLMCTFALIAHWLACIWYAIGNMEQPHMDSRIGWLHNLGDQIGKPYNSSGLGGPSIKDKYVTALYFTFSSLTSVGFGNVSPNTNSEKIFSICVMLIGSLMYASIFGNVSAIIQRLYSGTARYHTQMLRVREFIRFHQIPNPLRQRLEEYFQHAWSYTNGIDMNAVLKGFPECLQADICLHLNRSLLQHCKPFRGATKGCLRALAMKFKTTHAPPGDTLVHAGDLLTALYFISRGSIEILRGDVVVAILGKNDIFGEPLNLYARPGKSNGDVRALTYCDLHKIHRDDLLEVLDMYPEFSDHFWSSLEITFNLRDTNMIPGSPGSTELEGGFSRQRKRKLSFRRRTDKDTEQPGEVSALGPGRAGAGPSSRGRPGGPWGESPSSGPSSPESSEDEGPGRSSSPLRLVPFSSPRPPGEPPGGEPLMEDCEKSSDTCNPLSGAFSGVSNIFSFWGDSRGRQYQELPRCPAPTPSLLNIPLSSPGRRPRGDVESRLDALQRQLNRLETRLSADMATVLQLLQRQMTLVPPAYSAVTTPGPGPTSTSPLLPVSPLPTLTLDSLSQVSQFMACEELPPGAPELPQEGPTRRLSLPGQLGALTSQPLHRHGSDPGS

[14] = Maximum oral bioavailability in cynomolgus monkey liver microsomes based well stirred liver model; format: ADME, Macaca fascicularis, Microsome; conditions: read-out: Fmax

- IC50 (Cytochrome P450 2C9): > 10 µM
- efflux ratio at 2 h, 2 µM [1]: 10
- Fh at 1 µM [2]: 100%
- Fh [3]: 85%
- IC50 [4]: 35 nM
- Fh [5]: 72%
- Kd [6]: 9.83 nM
- IC50 (Cannabinoid receptor 1): 3.4 µM
- clearance [8]: 9 mL/min/kg
- IC50 (Cytochrome P450 2C8): 1000 nM
- IC50 (Cytochrome P450 3A4): > 10 µM
- half-life [9]: 960 min
- solubility at 24 h [10]: 7.1 µg/mL (≈ 10.6 µM)
- IC50 [11]: 4.9 µM
- Fh [12]: 93%
- Fh [14]: 81%
Compound: O=C(NCc1ncc(C(F)(F)F)cc1Cl)c1ccc2c(c1)C1(CCS(=O)(=O)CC1)[C@H](C1CC1)N2S(=O)(=O)c1ccc(F)cc1 [BAY-784]
- Activity (Cynomolgus monkey): <=60%
- Activity [7]: Non-Toxic
- IC50 [13]: > 10 µM
